ChEMBL document CHEMBL1153639, “A facile synthesis and antimycobacterial evaluation of novel spiro-pyrido-pyrrolizines and pyrrolidines” (2009)
Converted amounts (≈) assume the structure as drawn.

Tests used:
[1] = tested on: Mycolicibacterium smegmatis; test: Antimycobacterial against Mycobacterium smegmatis MC2 by agar dilution method; assay type: functional
Outline: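 MIC read by agar dilution, run in triplicate against M. smegmatis MC², screened in parallel with M. tuberculosis and an MDR-TB clinical isolate.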

[2] = tested on: Mycobacterium tuberculosis; test: Antimycobacterial against Mycobacterium tuberculosis H37Rv by agar dilution method; assay type: functional
Outline: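 MIC read by agar dilution against M. tuberculosis H37Rv, run in triplicate.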

Work on `CN1CCC(=O)[C@]2(C1)[C@@H](c1ccccc1Cl)[C@H](c1ccccc1)N[C@@]21C(=O)Nc2ccccc21` yielded an MIC [1] of 53 µM (≈ 25 µg/mL) and an MIC [2] of 13.2 µM (≈ 6.25 µg/mL).
Work on `Cc1ccc([C@H]2[C@@H]3CCCN3[C@@]3(C(=O)Nc4ccccc43)[C@@]23CN(C)CCC3=O)cc1` yielded an MIC [1] of 15 µM (≈ 6.25 µg/mL) and an MIC [2] of 7.53 µM (≈ 3.13 µg/mL).
Compound `CN1CCC(=O)[C@]2(C1)[C@@H](c1cccc(F)c1)[C@H](c1ccccc1)N[C@@]21C(=O)Nc2ccccc21` has an MIC [1] of 54.9 µM (≈ 25 µg/mL) and an MIC [2] of 6.87 µM (≈ 3.13 µg/mL).
For `NC(=O)c1cnccn1` [PYRAZINAMIDE], the MIC [1] was 406 µM (≈ 50 µg/mL) and the MIC [2] was 50.8 µM (≈ 6.25 µg/mL).
`CC[C@@H](CO)NCCN[C@@H](CC)CO` [ETHAMBUTOL] gave an MIC [1] of 122 µM (≈ 25 µg/mL) and an MIC [2] of 7.64 µM (≈ 1.56 µg/mL).
`CN1CCC(=O)[C@]2(C1)[C@@H](c1ccc(Cl)cc1Cl)[C@@H]1CCCN1[C@@]21C(=O)Nc2ccccc21` was tested, and the MIC [1] was 53.1 µM (≈ 25 µg/mL) and the MIC [2] was 3.32 µM (≈ 1.56 µg/mL).
`CN1CCC(=O)[C@]2(C1)[C@@H](c1ccc(Cl)cc1Cl)CN(C)[C@@]21C(=O)Nc2ccccc21` was tested, and the MIC [1] was 56.3 µM (≈ 25 µg/mL) and the MIC [2] was 1.76 µM (≈ 0.782 µg/mL).
`CN1CCC(=O)[C@]2(C1)[C@@H](c1ccc(Cl)cc1Cl)[C@H](c1ccccc1)N[C@@]21C(=O)Nc2ccccc21` was tested, and the MIC [1] was 98.7 µM (≈ 50 µg/mL) and the MIC [2] was 12.3 µM (≈ 6.25 µg/mL).
Compound `CN1CCC(=O)[C@]2(C1)[C@@H](c1ccccc1Cl)[C@@H]1CCCN1[C@@]21C(=O)Nc2ccccc21` has an MIC [1] of 28.7 µM (≈ 12.5 µg/mL) and an MIC [2] of 3.58 µM (≈ 1.56 µg/mL).
`CN1CCC(=O)[C@]2(C1)[C@@H](c1cccc(F)c1)CN(C)[C@@]21C(=O)Nc2ccccc21` showed an MIC [1] of 63.5 µM (≈ 25 µg/mL) and an MIC [2] of 7.95 µM (≈ 3.13 µg/mL).
`Cc1ccc([C@H]2CN(C)[C@@]3(C(=O)Nc4ccccc43)[C@@]23CN(C)CCC3=O)cc1` was tested, and the MIC [1] was 32.1 µM (≈ 12.5 µg/mL) and the MIC [2] was 16.1 µM (≈ 6.25 µg/mL).
`CN1CCC(=O)[C@]2(C1)[C@@H](c1cccc(F)c1)[C@@H]1CCCN1[C@@]21C(=O)Nc2ccccc21` showed an MIC [1] of 29.8 µM (≈ 12.5 µg/mL) and an MIC [2] of 7.46 µM (≈ 3.13 µg/mL).
Compound `NNC(=O)c1ccncc1` [ISONIAZID] has an MIC [1] of 45.6 µM (≈ 6.25 µg/mL) and an MIC [2] of 0.39 µM (≈ 0.0535 µg/mL).
In the case of `COc1ccc([C@H]2CN(C)[C@@]3(C(=O)Nc4ccccc43)[C@@]23CN(C)CCC3=O)cc1`, the MIC [1] is reported as 61.6 µM (≈ 25 µg/mL) and the MIC [2] is reported as 30.8 µM (≈ 12.5 µg/mL).
In the case of `COc1ccc([C@H]2[C@@H]3CCCN3[C@@]3(C(=O)Nc4ccccc43)[C@@]23CN(C)CCC3=O)cc1`, the MIC [1] is reported as 57.9 µM (≈ 25 µg/mL) and the MIC [2] is reported as 14.5 µM (≈ 6.25 µg/mL).
Work on `Cc1ccc([C@H]2[C@H](c3ccccc3)N[C@@]3(C(=O)Nc4ccccc43)[C@@]23CN(C)CCC3=O)cc1` yielded an MIC [1] of 111 µM (≈ 50 µg/mL) and an MIC [2] of 27.7 µM (≈ 12.5 µg/mL).
`CN1CCC(=O)[C@]2(C1)[C@@H](c1ccccc1Cl)CN(C)[C@@]21C(=O)Nc2ccccc21` showed an MIC [1] of 30.5 µM (≈ 12.5 µg/mL) and an MIC [2] of 7.64 µM (≈ 3.13 µg/mL).
Work on `COc1ccc([C@H]2[C@H](c3ccccc3)N[C@@]3(C(=O)Nc4ccccc43)[C@@]23CN(C)CCC3=O)cc1` yielded an MIC [1] of 53.5 µM (≈ 25 µg/mL) and an MIC [2] of 26.7 µM (≈ 12.5 µg/mL).
